Assay results: ChEMBL document CHEMBL1177761, “Click chemistry to probe Hsp90: Synthesis and evaluation of a series of triazole-containing novobiocin analogues” (Bioorg Med Chem Lett, 2010)
pIC50: −log10 of the molar value. Several values for one entry are separate records, joined by “and”; a condition that tells them apart may be missing. Identical values can stand only once. Activity calls are given as the source filed them. No cut-off for these calls is given here.

How the values were obtained:
MCF7 = experiment: Antiproliferative activity against human MCF7 cells expressing ER; assay type: functional, cell-based
Method in brief: (§1)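 Growth inhibition was measured in the listed cell lines. IC50 is the compound concentration that inhibits cellular growth by 50%. Values are mean ± standard error from at least two separate experiments, each run in triplicate.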

SK-BR-3 = experiment: Antiproliferative activity against human ER deficient SKBR3 cells over expressing HER2; assay type: functional, cell-based; method in brief: as §1
[1] = target: T1, Heat shock protein HSP90 (Homo sapiens) (UniProt P07900+P08238); experiment: Inhibition of Hsp90 in human MCF7 cells assessed as Her2 degradation by Western blot analysis; assay type: cell-based
[2] = target: MCF-7 and SKBr-3 cells (Homo sapiens); experiment: Antiproliferative activity against human MCF7 and SKBr3 cells
[3] = target: T1, Heat shock protein HSP90 (Homo sapiens); experiment: Inhibition of Hsp90 in human MCF7 cells assessed as c-Raf degradation by Western blot analysis; assay type: cell-based

SMILES	pIC50 (MCF7)	pIC50 (SK-BR-3)	inhibition [1]	IC50 [2]	inhibition [3]
CC(=O)Oc1ccc2cc(-n3cc(-c4ccc(N(C)C)cc4)nn3)c(=O)oc2c1C	< 4.00	< 4.00	inactive		
COc1cccc(-c2cc(-c3cn(-c4cc5ccc(OC(C)=O)c(C)c5oc4=O)nn3)ccc2OC)c1	4.37	4.29			
COc1cccc(-c2cc(-c3cn(-c4cc5ccc(O[C@@H]6OC(C)(C)[C@H](OC)[C@@H](O)[C@H]6O)c(C)c5oc4=O)nn3)ccc2OC)c1	4.88	4.67			
CO[C@@H]1[C@@H](O)[C@@H](O)[C@H](Oc2ccc3cc(-n4cc(-c5c[nH]c6ccccc56)nn4)c(=O)oc3c2C)OC1(C)C	4.74	5.09			
CO[C@@H]1[C@@H](OC(N)=O)[C@@H](O)[C@H](Oc2ccc3c(O)c(NC(=O)c4ccc(O)c(CC=C(C)C)c4)c(=O)oc3c2C)OC1(C)C [NOVOBIOCIN]	3.32	3.32			
CC(=O)Oc1ccc2cc(-n3cc(-c4ccc(F)cc4F)nn3)c(=O)oc2c1C	< 4.00	< 4.00			
CO[C@@H]1[C@@H](O)[C@@H](C)[C@H](Oc2ccc3cc(NC(=O)c4c[nH]c5ccccc45)c(=O)oc3c2C)OC1(C)C				5.3 µM and 12.2 µM	
CC(=O)Oc1ccc2cc(-n3cc(-c4cc5ccccc5[nH]4)nn3)c(=O)oc2c1C	4.12	4.30			
CC(=O)Oc1ccc2cc(-n3cc(-c4c[nH]c5ccccc45)nn3)c(=O)oc2c1C	5.13	5.19	Dose-dependent effect		Dose-dependent effect
COc1ccc(-c2cn(-c3cc4ccc(OC(C)=O)c(C)c4oc3=O)nn2)cc1	< 4.00	< 4.00			

Next, values leading:

pIC50 (MCF7)	pIC50 (SK-BR-3)	inhibition [1]	IC50 [2]	inhibition [3]	SMILES
4.55	4.35				COc1cccc(-c2cc(-c3cn(-c4cc5ccc(O)c(C)c5oc4=O)nn3)ccc2OC)c1
4.60	4.41				Cc1c(O)ccc2cc(-n3cc(-c4ccccc4)nn3)c(=O)oc12
4.39	4.12				CC(=O)Oc1ccc2cc(-n3cc(-c4ccccc4)nn3)c(=O)oc2c1C
< 4.00	4.04				CC(=O)Oc1ccc2cc(-n3cc(-c4ccc(C)cc4)nn3)c(=O)oc2c1C
4.19	< 4.00				CO[C@@H]1[C@@H](O)[C@@H](O)[C@H](Oc2ccc3cc(-n4cc(-c5ccccc5)nn4)c(=O)oc3c2C)OC1(C)C
< 4.00	< 4.00				Cc1c(O)ccc2cc(-n3cc(-c4ccc(N(C)C)cc4)nn3)c(=O)oc12
4.42	4.37				Cc1c(O)ccc2cc(-n3cc(-c4cc5ccccc5[nH]4)nn3)c(=O)oc12
< 4.00	< 4.00				COc1ccc(-c2cn(-c3cc4ccc(O)c(C)c4oc3=O)nn2)cc1
4.48	4.47				Cc1c(O)ccc2cc(-n3cc(-c4ccc(F)cc4F)nn3)c(=O)oc12
4.64	< 4.00				Cc1ccc(-c2cn(-c3cc4ccc(O)c(C)c4oc3=O)nn2)cc1
4.47	4.47				Cc1c(O)ccc2cc(-n3cc(/C=C/c4ccccc4)nn3)c(=O)oc12
4.55	4.19				CC(=O)Oc1ccc2cc(-n3cc(/C=C/c4ccccc4)nn3)c(=O)oc2c1C
